# Source: BindingDB's records for doi:10.1016/j.bmc.2007.11.023 (2008)
# Molecular target: Mitochondrial complex I; NADH oxidoreductase (Bos taurus, UniProt P25708+P52505)
# Assay: Inhibition of NADH-ubiquinone oxidoreductase assessed as NADH oxidase activity in bovine heart submitochondrial particles
# Procedure, shortened: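 Bovine heart submitochondrial particles (sonicated mitochondria isolated by differential centrifugation) in air-saturated 75 mM sodium potassium phosphate, pH 7.4, with 1 mM each EDTA and MgCl2, at 30 °C and 42–219 µg/mL protein. Compounds added in methanol (≤2% v/v) and preincubated 4 min. The reaction is started with 0.16 mM NADH (final). Oxidation is followed over 4 min as A340 decrease. Means of 2–4 independent experiments.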
# Sequence of Mitochondrial complex I; NADH oxidoreductase (P25708 21-464 limits assumed, other chains not shown): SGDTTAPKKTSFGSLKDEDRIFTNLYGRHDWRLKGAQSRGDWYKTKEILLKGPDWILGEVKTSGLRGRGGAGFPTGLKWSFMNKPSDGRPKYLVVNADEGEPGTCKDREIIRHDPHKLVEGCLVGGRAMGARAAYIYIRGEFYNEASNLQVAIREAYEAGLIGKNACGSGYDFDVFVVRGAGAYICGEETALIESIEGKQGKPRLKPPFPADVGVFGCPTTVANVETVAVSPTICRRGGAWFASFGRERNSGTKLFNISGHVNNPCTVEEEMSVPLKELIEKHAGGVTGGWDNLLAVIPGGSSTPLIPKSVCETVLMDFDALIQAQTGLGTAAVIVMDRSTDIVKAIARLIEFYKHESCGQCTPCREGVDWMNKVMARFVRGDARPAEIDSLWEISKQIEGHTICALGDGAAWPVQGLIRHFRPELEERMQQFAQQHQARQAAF
smiles,measurement,value
CCCC1C(=O)C(C)(O)C(=O)N=C1C=CC(C)C/C=C/C(C)C (configuration not stated) [IROMYCIN F],IC50,> 25.3 µM
CCCC1(O)C(=O)C(C)C(=O)N=C1C=CC(C)C/C=C/C(C)C (configuration not stated) [IROMYCIN E],IC50,> 25.3 µM
